Data: ChEMBL document CHEMBL1128590, “erbB-2 oncogene inhibition by geldanamycin derivatives: synthesis, mechanism of action, and structure-activity relationships” (J Med Chem, 1995)
Active and inactive are the calls of the source. The rule behind the calls is not given here.

Columns and labels:
SK-BR-3 = test: In vitro inhibition of p185 erbB-2 oncoprotein in human breast cancer SK-BR-3 cells; format: functional, cell-based
How it was run: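 Cellular assay with read-out as depletion of p185 erbB-2 protein after drug treatment of the cells. This depletion tracks inhibition of p185 autophosphorylation.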

Mus musculus [1] = test: In vivo inhibition of p185 phosphotyrosine in nu/nu nude mice bearing Fisher rat embryo cells transfected with human erbB-2; format: functional; parameters: concentration or dose not given beside the values
Mus musculus [2] = test: In vivo inhibition of p185 phosphotyrosine in nu/nu nude mice bearing Fisher rat embryo cells transfected with human erbB-2 (inactive); format: functional, organism-based

Row | SMILES | IC50 (SK-BR-3) | Inhibition (Mus musculus [1]) | inhibition (Mus musculus [2])
1 | C=CCNC1=C2C[C@@H](C)C[C@H](OC)C(=O)[C@@H](C)/C=C(\C)[C@H](OC(N)=O)[C@@H](OC)/C=C\C=C(/C)C(=O)NC(=CC1=O)C2=O | 220 nM | – | –
2 | COc1ccc(C(=O)CN2C(=O)/C(C)=C/C=C\[C@H](OC)[C@@H](OC(N)=O)/C(C)=C/[C@H](C)[C@@H](O)[C@@H](OC)C[C@H](C)CC3=C(N)C(=O)C=C2C3=O)cc1 | 1200 nM | – | –
3 | CO[C@H]1/C=C\C=C(/C)C(=O)NC2=CC(=O)C(N3CCC3)=C(C[C@@H](C)C[C@H](OC)[C@H](O)[C@@H](C)/C=C(\C)[C@@H]1OC(N)=O)C2=O | – | 61% | –
4 | CNC1=C2C[C@@H](C)C[C@H](OC)[C@H](NCc3ccccc3)[C@@H](C)/C=C(\C)[C@H](OC(N)=O)[C@@H](OC)/C=C\C=C(/C)C(=O)NC(=CC1=O)C2=O | 850 nM | – | –
5 | CO[C@H]1/C=C\C=C(/C)C(=O)NC2=CC(=O)C(N3CCC3)=C(C[C@@H](C)C[C@H](OC)[C@H](OC(=O)NS(=O)(=O)NC(C)C)[C@@H](C)/C=C(\C)[C@@H]1OC(N)=O)C2=O | 140 nM | – | inactive
6 | CO[C@H]1/C=C\C=C(/C)C(=O)NC2=CC(=O)C(N)=C(C[C@@H](C)C[C@H](OC)[C@H](O)[C@@H](C)/C=C(\C)[C@@H]1O)C2=O | > 3900 nM | – | –
7 | CO[C@H]1/C=C\C=C(/C)C(=O)NC2=CC(=O)C(N3CCC3)=C(C[C@@H](C)C[C@H](OC)[C@H](OC(N)=O)[C@@H](C)/C=C(\C)[C@@H]1OC(N)=O)C2=O | 50 nM | – | inactive
8 | CO[C@H]1C[C@H](C)CC2=C(N3CCC3)C(=O)C=C(NC(=O)/C(C)=C/C=C\[C@H](OC)[C@@H](OC(N)=O)/C(C)=C/[C@H](C)/C1=N/O)C2=O | 1100 nM | – | inactive
9 | C=CCNC1=C2C[C@@H](C)C[C@H](OC)[C@H](OC(=O)NS(=O)(=O)N3CN(C)C3)[C@@H](C)/C=C(\C)[C@H](OC(N)=O)[C@@H](OC)/C=C\C=C(/C)C(=O)NC(=CC1=O)C2=O | > 2500 nM | – | –
10 | CO[C@H]1/C=C\C=C(/C)C(=O)NC2=CC(=O)C(N3CCC3)=C(C[C@@H](C)C[C@H](OC)[C@H](O)[C@@H](C)/C=C(\C)[C@@H]1NC(N)=O)C2=O | 2600 nM | – | –
11 | CO[C@H]1/C=C\C=C(/C)C(=O)NC2=CC(=O)C(NC3CCC3)=C(C[C@@H](C)C[C@H](OC)[C@H](O)[C@@H](C)/C=C(\C)C1=O)C2=O | > 3700 nM | – | –
12 | C=CCN[C@H]1[C@@H](OC)C[C@H](C)CC2=C(NC)C(=O)C=C(NC(=O)/C(C)=C/C=C\[C@H](OC)[C@@H](OC(N)=O)/C(C)=C/[C@@H]1C)C2=O | 1000 nM | – | –
13 | CO[C@H]1C[C@H](C)CC2=C(NC(C)C)C(=O)C=C(NC(=O)/C(C)=C/C=C\[C@H](OC)[C@@H](OC(N)=O)/C(C)=C/[C@H](C)/C1=N/O)C2=O | 270 nM | – | –
14 | C=CCNC1=C2C[C@@H](C)C[C@H](OC)[C@H](O)[C@@H](C)/C=C(\C)[C@H](OC(=O)CN)[C@@H](OC)/C=C\C=C(/C)C(=O)NC(=CC1=O)C2=O | > 3300 nM | – | –
15 | C=CCNC1=C2C[C@@H](C)C[C@H](OC)[C@H](OC(=O)NS(=O)(=O)NC(C)C)[C@@H](C)/C=C(\C)[C@H](OC(N)=O)[C@@H](OC)/C=C\C=C(/C)C(=O)NC(=CC1=O)C2=O | 1070 nM | – | –
16 | CO[C@H]1/C=C\C=C(/C)C(=O)NC2=CC(=O)C(N3CCC3)=C(C[C@@H](C)C[C@H](OC)[C@H](OC(=O)NS(=O)(=O)N3CCN(C)CC3)[C@@H](C)/C=C(\C)[C@@H]1OC(N)=O)C2=O | 190 nM | – | inactive
17 | CNC1=C2C[C@@H](C)C[C@H](OC)C(=O)[C@@H](C)/C=C(\C)[C@H](OC(N)=O)[C@@H](OC)/C=C\C=C(/C)C(=O)NC(=CC1=O)C2=O | 34 nM | – | inactive
18 | CO[C@H]1/C=C\C=C(/C)C(=O)N(CC(=O)c2cccc3ccccc23)C2=CC(=O)C(N)=C(C[C@@H](C)C[C@H](OC)[C@H](O)[C@@H](C)/C=C(\C)[C@@H]1OC(N)=O)C2=O | 70 nM | – | inactive
19 | CO[C@H]1/C=C\C=C(/C)C(=O)N(CC(=O)c2ccccc2)C2=CC(=O)C(N)=C(C[C@@H](C)C[C@H](OC)[C@H](O)[C@@H](C)/C=C(\C)[C@@H]1OC(N)=O)C2=O | 300 nM | – | –
20 | CO[C@H]1/C=C\C=C(/C)C(=O)N(CC(=O)c2ccc([N+](=O)[O-])cc2)C2=CC(=O)C(N)=C(C[C@@H](C)C[C@H](OC)[C@H](O)[C@@H](C)/C=C(\C)[C@@H]1OC(N)=O)C2=O | 90 nM | – | –
21 | CO[C@H]1/C=C\C=C(/C)C(=O)NC2=CC(=O)C(NC3CC3)=C(C[C@@H](C)C[C@H](OC)[C@@H](F)[C@@H](C)/C=C(\C)[C@@H]1OC(N)=O)C2=O | 500 nM | – | –
22 | CO[C@H]1/C=C\C=C(/C)C(=O)N(CC(=O)c2ccc(Cl)c(Cl)c2)C2=CC(=O)C(N)=C(C[C@@H](C)C[C@H](OC)[C@H](O)[C@@H](C)/C=C(\C)[C@@H]1OC(N)=O)C2=O | 80 nM | – | inactive
23 | CO[C@H]1/C=C\C=C(/C)C(=O)NC2=CC(=O)C(N3CCC3)=C(C[C@@H](C)C[C@H](OC)[C@H](O)[C@@H](C)/C=C(\C)[C@@H]1/N=C(/N)S)C2=O | 1700 nM | – | –

Row | SMILES | IC50 (SK-BR-3) | Inhibition (Mus musculus [1]) | inhibition (Mus musculus [2])
24 | CO[C@H]1/C=C\C=C(/C)C(=O)NC2=CC(=O)C(N3CCC3)=C(C[C@@H](C)C[C@H](OC)[C@H](O)[C@@H](C)/C=C(\C)[C@@H]1O)C2=O | 1290 nM | – | –
25 | CO[C@H]1C[C@H](C)CC2=C(N3CCC3)C(=O)C=C(NC(=O)/C(C)=C/CC[C@H](OC)[C@@H](OC(N)=O)/C(C)=C/[C@H](C)[C@@H]1F)C2=O | 40 nM | – | inactive
26 | CO[C@H]1/C=C\C=C(/C)C(=O)N(Cc2ccccn2)C2=CC(=O)C(N)=C(C[C@@H](C)C[C@H](OC)[C@H](O)[C@@H](C)/C=C(\C)[C@@H]1OC(N)=O)C2=O | > 3100 nM | – | –
27 | C=CCNC1=C2C[C@@H](C)C[C@H](OC)[C@H](OC(=O)NS(=O)(=O)N3CCC3)[C@@H](C)/C=C(\C)[C@H](OC(N)=O)[C@@H](OC)/C=C\C=C(/C)C(=O)NC(=CC1=O)C2=O | 800 nM | – | –
28 | C=CCNC1=C2C[C@@H](C)C[C@H](OC)[C@H](O)[C@@H](C)/C=C(\C)[C@H](OC(=O)NCC)[C@@H](OC)/C=C\C=C(/C)C(=O)NC(=CC1=O)C2=O | > 3300 nM | – | –
29 | CO[C@H]1/C=C\C=C(/C)C(=O)N(CC(=O)c2ccc(N=[N+]=[N-])cc2)C2=CC(=O)C(N3CCC3)=C(C[C@@H](C)C[C@H](OC)[C@H](O)[C@@H](C)/C=C(\C)[C@@H]1OC(N)=O)C2=O | 1900 nM | – | –
30 | C=CCNC1=C2C[C@@H](C)C[C@H](OC)[C@H](O)[C@@H](C)/C=C(\C)[C@H](OC(N)=O)[C@@H](OC)/C=C\C=C(/C)C(=O)NC(=CC1=O)C2=O [TANESPIMYCIN] | – | 56% | –
31 | C=CCNC1=C2C[C@@H](C)C[C@H](OC)[C@@H](F)[C@@H](C)/C=C(\C)[C@H](OC(N)=O)[C@@H](OC)CC/C=C(\C)C(=O)NC(=CC1=O)C2=O | 1200 nM | – | inactive
32 | COC1=C2C[C@@H](C)C[C@H](OC)[C@H](O)[C@@H](C)/C=C(\C)[C@H](OC(N)=O)[C@@H](OC)/C=C\C=C(/C)C(=O)NC(=CC1=O)C2=O | – | – | inactive
33 | CO[C@H]1/C=C\C=C(/C)C(=O)NC2=CC(=O)C(N3CCC3)=C(C[C@@H](C)C[C@H](OC)[C@@H](F)[C@@H](C)/C=C(\C)[C@@H]1OC(N)=O)C2=O | 170 nM | – | inactive
34 | CO[C@H]1C[C@H](C)CC2=C(N)C(=O)C=C(NC(=O)/C(C)=C/CC[C@H](OC)[C@@H](OC(N)=O)/C(C)=C/[C@H](C)[C@H]1O)C2=O | 37 nM | 45% | –
35 | CO[C@H]1/C=C\C=C(/C)C(=O)NC2=CC(=O)C(NC(C)C)=C(C[C@@H](C)C[C@H](OC)[C@H](O)[C@@H](C)/C=C(\C)[C@@H]1OC(N)=O)C2=O | – | 87% | –
36 | COC(=O)/C(C)=C\C=C\[C@H](OC)[C@@H](OC(N)=O)/C(C)=C/[C@H](C)[C@@H](O)[C@H](C[C@H](C)CC1=C(N2CCC2)C(O)=CC(=N)C1=O)OC | > 3200 nM | – | –
37 | CO[C@H]1/C=C\C=C(/C)C(=O)N(CC(=O)c2ccc(N=[N+]=[N-])c(I)c2)C2=CC(=O)C(N)=C(C[C@@H](C)C[C@H](OC)[C@H](O)[C@@H](C)/C=C(\C)[C@@H]1OC(N)=O)C2=O | 140 nM | – | –
38 | CO[C@H]1/C=C\C=C(/C)C(=O)N(CC(C)=O)C2=CC(=O)C(N)=C(C[C@@H](C)C[C@H](OC)[C@H](O)[C@@H](C)/C=C(\C)[C@@H]1OC(N)=O)C2=O | 830 nM | – | –
39 | COc1ccccc1C(=O)CN1C(=O)/C(C)=C/C=C\[C@H](OC)[C@@H](OC(N)=O)/C(C)=C/[C@H](C)[C@@H](O)[C@@H](OC)C[C@H](C)CC2=C(N)C(=O)C=C1C2=O | 600 nM | 50% | –
40 | CO[C@H]1/C=C\C=C(/C)C(=O)NC2=CC(=O)C(N3CCC3)=C(C[C@@H](C)C[C@H](OC)[C@H](O)[C@@H](C)/C=C(\C)[C@@H]1OC(=O)C(=O)O)C2=O | 1000 nM | – | –
41 | COc1ccccc1C(=O)CN1C(=O)/C(C)=C/CC[C@H](OC)[C@@H](OC(N)=O)/C(C)=C/[C@H](C)[C@@H](O)[C@@H](OC)C[C@H](C)CC2=C(N)C(=O)C=C1C2=O | 200 nM | – | –
42 | CNC1=C2C[C@@H](C)C[C@H](OC)[C@H](O)[C@@H](C)/C=C(\C)[C@H](OC(N)=O)[C@@H](OC)/C=C\C=C(/C)C(=O)NC(=CC1=O)C2=O | – | 18% | –
43 | CO[C@H]1/C=C\C=C(/C)C(=O)N(CC(=O)c2ccc(N=[N+]=[N-])cc2)C2=CC(=O)C(N)=C(C[C@@H](C)C[C@H](OC)[C@H](O)[C@@H](C)/C=C(\C)[C@@H]1OC(N)=O)C2=O | 230 nM | – | –
44 | C=CCNC1=C2C[C@@H](C)C[C@H](OC)[C@@H](F)[C@@H](C)/C=C(\C)[C@H](OC(N)=O)[C@@H](OC)/C=C\C=C(/C)C(=O)NC(=CC1=O)C2=O | 260 nM | 50% | –
45 | CO[C@H]1C[C@H](C)CC2=C(N3CCC3)C(=O)C=C(NC(=O)/C(C)=C/C=C\[C@H](OC)[C@@H](OC(N)=O)/C(C)=C/[C@H](C)C1=O)C2=O | 34 nM | – | inactive
46 | CO[C@H]1/C=C\C=C(/C)C(=O)N(CC(=O)c2ccc3ccccc3c2)C2=CC(=O)C(N)=C(C[C@@H](C)C[C@H](OC)[C@H](O)[C@@H](C)/C=C(\C)[C@@H]1OC(N)=O)C2=O | 200 nM | – | inactive
